Each block holds one molecule with its values, some of them ahead of it.
Experiments:
Rattus norvegicus [1] = species: Rattus norvegicus; assay: Effect on insulin secretion from rat pancreatic islets at 10 uM concentration (n=22); format: functional
Method in brief: (§1)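 Islets isolated by collagenase from fed Wistar rats (180-220 g); groups of 10 preincubated 30 min, 37 °C, in bicarbonate salt medium with 2.8 mM glucose, 0.5% dialyzed albumin, O2/CO2 95:5. Then incubated 90 min, 37 °C, with 16.7 mM glucose plus drug. Insulin measured by radioimmunoassay against rat insulin standard; expressed as % of drug-free 16.7 mM glucose control; mean ± SEM (n).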

Rattus norvegicus [2] = species: Rattus norvegicus; assay: Effect on insulin secretion from rat pancreatic islets at 50 uM concentration (n=15); format: functional; method in brief: as §1
Rattus norvegicus [3] = species: Rattus norvegicus; assay: Concentration required for relaxation of the 30 mM KCl-induced contraction of rat aortic rings (n=4); format: functional; conditions: Aorta, read-out: ED50 (the source's name)
Method in brief: (§2)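 Endothelium-denuded transverse aortic rings (3-4 mm) from fed Wistar rats (180-200 g); isometric tension by force transducer. After 60 min equilibration, contracted with 30 mM KCl; at stable tension, drug added cumulatively until maximal relaxation or up to 0.3 mM. Relaxation expressed as % of KCl contraction; ED50 (50% inhibition of KCl plateau) from dose curves; mean ± SEM (n).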

Rattus norvegicus [4] = species: Rattus norvegicus; assay: Effect on insulin secretion from rat pancreatic islets at 10 uM concentration (n=24); format: functional; method in brief: as §1
Rattus norvegicus [5] = species: Rattus norvegicus; assay: Concentration required for 50% inhibition of insulin release in rat pancreatic B-cells; format: functional, cell-based
Rattus norvegicus [6] = species: Rattus norvegicus; assay: Effect on insulin secretion from rat pancreatic islets at 50 uM concentration (n=11); format: functional; method in brief: as §1
Rattus norvegicus [7] = species: Rattus norvegicus; assay: Effect on insulin secretion from rat pancreatic islets at 1 uM concentration (n=23); format: functional; method in brief: as §1
Rattus norvegicus [8] = species: Rattus norvegicus; assay: ED50/IC50 ratio was determined; format: functional
Rattus norvegicus [9] = species: Rattus norvegicus; assay: Effect on insulin secretion from rat pancreatic islets at 10 uM concentration (n=12); format: functional; method in brief: as §1
Rattus norvegicus [10] = species: Rattus norvegicus; assay: Concentration giving 50% relaxation of the 30 mM KCl-induced contraction of rat aortic rings (n=6); format: functional; conditions: Aorta, read-out: ED50 (the source's name); method in brief: as §2
Rattus norvegicus [11] = species: Rattus norvegicus; assay: Effect on insulin secretion from rat pancreatic islets at 50 uM concentration (n=16); format: functional; method in brief: as §1
Rattus norvegicus [12] = species: Rattus norvegicus; assay: Concentration giving 50% relaxation of the 30 mM KCl-induced contraction of rat aortic rings (n=7); format: functional; conditions: Aorta, read-out: ED50 (the source's name); method in brief: as §2
Rattus norvegicus [13] = species: Rattus norvegicus; assay: Effect on insulin secretion from rat pancreatic islets at 1 uM concentration (n=14); format: functional; method in brief: as §1
Rattus norvegicus [14] = species: Rattus norvegicus; assay: Effect on insulin secretion from rat pancreatic islets at 10 uM concentration (n=15); format: functional; method in brief: as §1
Rattus norvegicus [15] = species: Rattus norvegicus; assay: Effect on insulin secretion from rat pancreatic islets at 50 uM concentration (n=12); format: functional; method in brief: as §1
Rattus norvegicus [16] = species: Rattus norvegicus; assay: Effect on insulin secretion from rat pancreatic islets at 10 uM concentration (n=16); format: functional; method in brief: as §1
Rattus norvegicus [17] = species: Rattus norvegicus; assay: Effect on insulin secretion from rat pancreatic islets at 1 uM concentration (n=20); format: functional; method in brief: as §1
Rattus norvegicus [18] = species: Rattus norvegicus; assay: Concentration giving 50% relaxation of the 30 mM KCl-induced contraction of rat aortic rings (n=5); format: functional; conditions: Aorta, read-out: ED50 (the source's name); method in brief: as §2
[19] = Ionization constant was determined; format: physicochemical
Method in brief: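 Ionization constant found by UV spectroscopy in aqueous buffers spanning pH 5 to 12; pKa calculated with the Debye-Hückel equation at the absorbance maximum of the basic form.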

Rattus norvegicus [20] = species: Rattus norvegicus; assay: Effect on insulin secretion from rat pancreatic islets at 10 uM concentration (n=37); format: functional
Rattus norvegicus [21] = species: Rattus norvegicus; assay: Effect on insulin secretion from rat pancreatic islets at 50 uM concentration (n=14); format: functional; method in brief: as §1
Rattus norvegicus [22] = species: Rattus norvegicus; assay: Effect on insulin secretion from rat pancreatic islets at 1 uM concentration (n=22); format: functional; method in brief: as §1
Rattus norvegicus [23] = species: Rattus norvegicus; assay: Effect on insulin secretion from rat pancreatic islets at 10 uM concentration (n=23); format: functional; method in brief: as §1
Rattus norvegicus [24] = species: Rattus norvegicus; assay: Concentration giving 50% relaxation of the 30 mM KCl-induced contraction of rat aortic rings (n=10); format: functional; conditions: Aorta, read-out: ED50 (the source's name); method in brief: as §2
Rattus norvegicus [25] = species: Rattus norvegicus; assay: Effect on insulin secretion from rat pancreatic islets at 50 uM concentration (n=21); format: functional; method in brief: as §1
Rattus norvegicus [26] = species: Rattus norvegicus; assay: Effect on insulin secretion from rat pancreatic islets at 50 uM concentration (n=23); format: functional; method in brief: as §1
Rattus norvegicus [27] = species: Rattus norvegicus; assay: Concentration required for relaxation of the 30 mM KCl-induced contraction of rat aortic rings; format: functional; conditions: Aorta; method in brief: as §2
Rattus norvegicus [28] = species: Rattus norvegicus; assay: Concentration giving 50% relaxation of the 30 mM KCl-induced contraction of rat aortic rings (n=8); format: functional, Aorta; conditions: read-out: ED50 (the source's name); method in brief: as §2
Rattus norvegicus [29] = species: Rattus norvegicus; assay: Effect on insulin secretion from rat pancreatic islets at 1 uM concentration (n=19); format: functional; method in brief: as §1
Rattus norvegicus [30] = species: Rattus norvegicus; assay: Effect on insulin secretion from rat pancreatic islets at 10 uM concentration (n=14); format: functional; method in brief: as §1
Rattus norvegicus [31] = species: Rattus norvegicus; assay: Effect on insulin secretion from rat pancreatic islets at 1 uM concentration (n=16); format: functional; method in brief: as §1
Rattus norvegicus [32] = species: Rattus norvegicus; assay: Concentration required for relaxation of the 30 mM KCl-induced contraction of rat aortic rings; Precipitate; format: functional; conditions: Aorta; method in brief: as §2
Rattus norvegicus [33] = species: Rattus norvegicus; assay: Effect on insulin secretion from rat pancreatic islets at 10 uM concentration (n=21); format: functional; method in brief: as §1

Compound: Cc1ccc2c(c1)S(=O)(=O)NC(NC1CCC1)=N2
- Residual insulin release (Rattus norvegicus [4]): 19.7%
- IC50 (Rattus norvegicus [5]): 5.6 µM
- Residual insulin release (Rattus norvegicus [6]): 3.7%
- EC50 (Rattus norvegicus [3]): 58.4 µM
- Residual insulin release (Rattus norvegicus [7]): 99.5%
- Ratio (Rattus norvegicus [8]): 10

Compound: COc1ccc2c(c1)S(=O)(=O)NC(NC1CCC1)=N2
- IC50 (Rattus norvegicus [5]): 2.2 µM
- Residual insulin release (Rattus norvegicus [13]): 71.3%
- Residual insulin release (Rattus norvegicus [14]): 14.1%
- Residual insulin release (Rattus norvegicus [15]): 4%
- EC50 (Rattus norvegicus [10]): 157 µM
- Ratio (Rattus norvegicus [8]): 72

Compound: COc1ccc2c(c1)S(=O)(=O)NC(NC(C)C)=N2
- Residual insulin release (Rattus norvegicus [4]): 8.5%
- Residual insulin release (Rattus norvegicus [17]): 67.6%
- IC50 (Rattus norvegicus [5]): 3.7 µM
- EC50 (Rattus norvegicus [18]): 274 µM
- pKa [19]: 10.1
- Residual insulin release (Rattus norvegicus [15]): 4.4%
- Ratio (Rattus norvegicus [8]): 74

Compound: CCCNC1=NS(=O)(=O)c2cc(C(=O)O)ccc2N1
- Residual insulin release (Rattus norvegicus [14]): 97.6%
- Residual insulin release (Rattus norvegicus [2]): 95.3%
- EC50 (Rattus norvegicus [3]): > 300 µM

Compound: N#Cc1ccc2c(c1)S(=O)(=O)N=C(NC1CCC1)N2
- Residual insulin release (Rattus norvegicus [25]): 54.3%
- Residual insulin release (Rattus norvegicus [14]): 102.6%
- EC50 (Rattus norvegicus [3]): 57.9 µM

Compound: CC(C)C(C)NC1=NS(=O)(=O)c2cnccc2N1 (stereo unspecified)
- Residual insulin release (Rattus norvegicus [26]): 8.6%
- IC50 (Rattus norvegicus [27]): 154 µM
- EC50 (Rattus norvegicus [28]): 154 µM
- Residual insulin release (Rattus norvegicus [23]): 13.7%
- Residual insulin release (Rattus norvegicus [29]): 70.5%
- Ratio (Rattus norvegicus [8]): 35

Compound: CCOc1ccc2c(c1)S(=O)(=O)NC(NC(C)C)=N2
- Residual insulin release (Rattus norvegicus [30]): 65.9%
- EC50 (Rattus norvegicus [3]): 233 µM

Compound: O=S1(=O)N=C(NC2CCC2)Nc2ccccc21
- Residual insulin release (Rattus norvegicus [31]): 79.9%
- Residual insulin release (Rattus norvegicus [30]): 29.8%
- ED50 (Rattus norvegicus [32]): Insoluble

Compound: CCCCCc1ccc2c(c1)S(=O)(=O)NC(NCC)=N2
- Residual insulin release (Rattus norvegicus [16]): 104%
- EC50 (Rattus norvegicus [3]): 6.6 µM

Compound: CCCNC1=NS(=O)(=O)c2ccccc2N1
- Residual insulin release (Rattus norvegicus [31]): 93.8%
- Residual insulin release (Rattus norvegicus [33]): 54.2%
- EC50 (Rattus norvegicus [3]): > 300 µM

Compound: CCCNC1=NS(=O)(=O)c2cc(C(F)(F)F)ccc2N1
- Residual insulin release (Rattus norvegicus [1]): 77.9%
- EC50 (Rattus norvegicus [3]): 2.9 µM
- Residual insulin release (Rattus norvegicus [21]): 52%

Compound: CCNC1=NS(=O)(=O)c2cc(OCC)ccc2N1
- Residual insulin release (Rattus norvegicus [4]): 75%
- EC50 (Rattus norvegicus [3]): 162 µM

Continued, in another order:

- EC50 (Rattus norvegicus [3]): 8.9 µM
Compound: CCC(C)NC1=NS(=O)(=O)c2cc(C(F)(F)F)ccc2N1 (stereo unspecified)
- Residual insulin release (Rattus norvegicus [1]): 76.1%
- Residual insulin release (Rattus norvegicus [2]): 28.6%

- IC50 (Rattus norvegicus [5]): 2.5 µM
- EC50 (Rattus norvegicus [10]): 210 µM
Compound: CCNC1=NS(=O)(=O)c2cc(C)ccc2N1
- Residual insulin release (Rattus norvegicus [9]): 8.6%
- Residual insulin release (Rattus norvegicus [7]): 83.8%
- Ratio (Rattus norvegicus [8]): 84

- EC50 (Rattus norvegicus [12]): 15.7 µM
Compound: CCCNC1=NS(=O)(=O)c2cc([N+](=O)[O-])ccc2N1
- Residual insulin release (Rattus norvegicus [11]): 88.9%

- EC50 (Rattus norvegicus [3]): 126 µM
Compound: CCC(C)NC1=NS(=O)(=O)c2cc(S(C)(=O)=O)ccc2N1 (stereo unspecified)
- Residual insulin release (Rattus norvegicus [16]): 97.2%

- pKa [19]: 7.91
- EC50 (Rattus norvegicus [3]): 23.1 µM
Compound: CC(C)NC1=NS(=O)(=O)c2cc([N+](=O)[O-])ccc2N1
- Residual insulin release (Rattus norvegicus [20]): 64%
- Residual insulin release (Rattus norvegicus [21]): 4.8%

- IC50 (Rattus norvegicus [5]): 11.2 µM
- EC50 (Rattus norvegicus [24]): 15.5 µM
Compound: CCC(C)NC1=NS(=O)(=O)c2cc(C)ccc2N1 (stereo unspecified)
- Residual insulin release (Rattus norvegicus [22]): 93.6%
- Residual insulin release (Rattus norvegicus [23]): 50.7%
- Ratio (Rattus norvegicus [8]): 1.4

- EC50 (Rattus norvegicus [3]): > 300 µM
Compound: CCC(C)NC1=NS(=O)(=O)c2cc(C(=O)O)ccc2N1 (stereo unspecified)
- Residual insulin release (Rattus norvegicus [23]): 93%
- Residual insulin release (Rattus norvegicus [11]): 91.2%

- pKa [19]: 10.5
- EC50 (Rattus norvegicus [3]): > 300 µM
Compound: CC(C)NC1=NS(=O)(=O)c2cc(N)ccc2N1
- Residual insulin release (Rattus norvegicus [2]): 85.8%

- pKa [19]: 9.8
- EC50 (Rattus norvegicus [3]): > 300 µM
Compound: CC(=O)Nc1ccc2c(c1)S(=O)(=O)N=C(NC(C)C)N2
- Residual insulin release (Rattus norvegicus [11]): 89.3%
